Reference: ChEMBL document CHEMBL1821616, “New insights into the structural requirements for pro-apoptotic agents based on 2,4-diaminoquinazoline, 2,4-diaminopyrido[2,3-d]pyrimidine and 2,4-diaminopyrimidine derivatives” (Eur J Med Chem, 2011)
The source made the active and inactive calls. The rule behind the calls is not given here.

Experiments:
T-24 [1] = experiment: Cytotoxicity against human T24 cells after 48 hrs by neutral red dye assay; format: functional, cell-based
HT-29 [2] = experiment: Cytotoxicity against human HT-29 cells after 48 hrs by neutral red dye assay; format: functional, cell-based
MDA-MB-231 [3] = experiment: Cytotoxicity against human MDA-MB-231 cells after 48 hrs by neutral red dye assay; format: functional, cell-based
T-24 [4] = experiment: Cytotoxicity against human T24 cells after 72 hrs by neutral red dye assay; format: functional, cell-based; conditions: T-24, 72 h
Outline: (§1)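 Human tumour cells were grown as monolayers with 10% FBS and penicillin/streptomycin at 37 °C in 5% CO2 (HT-29 and T-24 in McCoy's, MDA-MB-231 in Leibovitz). They were exposed to compound in DMSO (≤0.5% v/v final) at screening concentrations of 20 and 100 μM for 72 h and read by neutral red uptake. Survival is relative to cells given DMSO only, in triplicate.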

HT-29 [5] = experiment: Cytotoxicity against human HT-29 cells after 72 hrs by neutral red dye assay; format: functional, cell-based; conditions: HT-29, 72 h; outline: as §1
MDA-MB-231 [6] = experiment: Cytotoxicity against human MDA-MB-231 cells after 72 hrs by neutral red dye assay; format: functional, cell-based; conditions: MDA-MB-231, 72 h; outline: as §1
T-24 [7] = experiment: Induction of apoptosis in human T24 cells assessed as DNA fragmentation after 48 hrs by ELISA relative to control; format: functional
Outline: (§2)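 DNA fragmentation was measured with the Cell Death Detection ELISA Plus kit after treatment of cultured tumour cells. The signal is expressed relative to untreated control cultures, which are set to 1.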

HT-29 [8] = experiment: Induction of apoptosis in human HT-29 cells assessed as DNA fragmentation after 48 hrs by ELISA relative to control; format: functional; outline: as §2
MDA-MB-231 [9] = experiment: Induction of apoptosis in human MDA-MB-231 cells assessed as DNA fragmentation after 24 hrs by ELISA relative to control; format: functional; outline: as §2
[10] = Cytotoxicity against human CRL8799 cells assessed as cell survival at 20 to 100 uM after 72 hrs by neutral red dye assay; format: cell-based; conditions: read-out: Survival
Outline: (§3)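 The non-tumoral lines were grown with 10% FBS plus penicillin/streptomycin, as monolayers at 37 °C in 5% CO2: CRL-8799 in MEG medium and CRL-11233 in BEGM. Compounds in DMSO (≤0.5% v/v final) were applied for 72 h. Survival was read by neutral red uptake against 0.5% DMSO solvent-treated controls, as the mean of triplicates.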

[11] = Cytotoxicity against human CRL11233 cells assessed as cell survival at 20 to 100 uM after 72 hrs by neutral red dye assay; format: cell-based; conditions: read-out: Survival; outline: as §3
T-24 [12] = experiment: Cytotoxicity against human T24 cells assessed as cell survival at 100 uM after 72 hrs by neutral red dye assay; format: functional; conditions: T-24, 72 h, read-out: Survival
Outline: (§4)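 HT-29 and T-24 cells were grown in McCoy's medium and MDA-MB-231 in Leibovitz, each with 10% FBS plus penicillin/streptomycin, as monolayers at 37 °C in 5% CO2. Compounds in DMSO (≤0.5% v/v final) were applied for 72 h. Survival was read by neutral red uptake against 0.5% DMSO-treated cells, as the mean of triplicates.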

HT-29 [13] = experiment: Cytotoxicity against human HT-29 cells assessed as cell survival at 100 uM after 72 hrs by neutral red dye assay; format: functional; conditions: HT-29, 72 h, read-out: Survival; outline: as §4
MDA-MB-231 [14] = experiment: Cytotoxicity against human MDA-MB-231 cells assessed as cell survival at 100 uM after 72 hrs by neutral red dye assay; format: functional; conditions: MDA-MB-231, 72 h, read-out: Survival; outline: as §4
T-24 [15] = experiment: Induction of apoptosis in human T24 cells assessed as DNA fragmentation after 48 hrs by ELISA relative to camptothecin; format: functional
HT-29 [16] = experiment: Induction of apoptosis in human HT-29 cells assessed as DNA fragmentation after 48 hrs by ELISA relative to camptothecin; format: functional

SMILES: CCSc1nc(NCCCCCO)c2cccnc2n1
- IC50 (T-24 [1]): Not Active
- IC50 (HT-29 [2]): Not Active
- IC50 (MDA-MB-231 [3]): Not Active

SMILES: c1ccc(CCCCNc2ccnc(NCCCCc3ccccc3)n2)cc1
- IC50 (T-24 [1]): Not Active
- IC50 (HT-29 [2]): Not Active
- IC50 (MDA-MB-231 [3]): Not Active

SMILES: c1ccc(CNc2ccnc(NCc3ccccc3)n2)cc1
- IC50 (T-24 [4]): 6.1 µM
- IC50 (HT-29 [5]): 17.2 µM
- IC50 (MDA-MB-231 [6]): 1.9 µM
- fold change (FC) (T-24 [7]): 6
- fold change (FC) (HT-29 [8]): 7.4
- Activity (MDA-MB-231 [9]): inactive
- viability at 72 h, up to 100 µM [10]: 22%
- viability at 72 h, up to 100 µM [11]: 0%
- viability at 100 µM (T-24 [12]): < 45%
- viability at 100 µM (HT-29 [13]): < 45%
- viability at 100 µM (MDA-MB-231 [14]): < 45%
- fold change (FC) (T-24 [15]): 2.3
- fold change (FC) (HT-29 [16]): 2.3

SMILES: CCSc1nc(NCCCCO)c2cccnc2n1
- IC50 (T-24 [1]): Not Active
- IC50 (HT-29 [2]): Not Active
- IC50 (MDA-MB-231 [3]): Not Active

SMILES: OCCCCNc1nc(NCCCCO)c2cccnc2n1
- IC50 (T-24 [1]): Not Active
- IC50 (HT-29 [2]): Not Active
- IC50 (MDA-MB-231 [3]): Not Active

SMILES: CCSc1nc(NCCCO)c2cccnc2n1
- IC50 (T-24 [1]): Not Active
- IC50 (HT-29 [2]): Not Active
- IC50 (MDA-MB-231 [3]): Not Active

SMILES: CCCCCNc1nc(SCCCCC)nc2ncccc12
- Activity (HT-29 [8]): inactive
- IC50 (T-24 [1]): Not Active
- IC50 (HT-29 [2]): Not Active
- IC50 (MDA-MB-231 [3]): Not Active

SMILES: c1ccc(CCNc2nc(NCCc3ccccn3)c3cccnc3n2)nc1
- IC50 (T-24 [1]): Not Active
- IC50 (HT-29 [2]): Not Active
- IC50 (MDA-MB-231 [3]): Not Active

SMILES: CC(C)Sc1nc(NCCCO)c2cccnc2n1
- Activity (HT-29 [8]): inactive
- Activity (MDA-MB-231 [9]): inactive
- IC50 (T-24 [1]): Not Active
- IC50 (HT-29 [2]): Not Active
- IC50 (MDA-MB-231 [3]): Not Active

SMILES: OCCCNc1nc(NCCCO)c2cccnc2n1
- IC50 (T-24 [1]): Not Active
- IC50 (HT-29 [2]): Not Active
- IC50 (MDA-MB-231 [3]): Not Active

SMILES: CCCCCSc1nc(NCCCC)c2cccnc2n1
- IC50 (T-24 [1]): Not Active
- IC50 (HT-29 [2]): Not Active
- IC50 (MDA-MB-231 [3]): Not Active
